Shown are actives, neighbours in structure and some others; about 2.1% of the full set was active somewhere.
m5-HT2A agonist = mouse Htr2a agonists via beta-arrestin recruitment, primary screen, cell-based, luminescence; activation, % at 7.6 µM; actives 0.66% (n = 360,000); CHO-K1 mHTR2A beta-arrestin complementation; percent of 30 µM serotonin response; 5-hydroxytryptamine receptor 2A (Mus musculus), P35363;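 active = activation above a run cutoff, the mean activation of all tested compounds plus 3 SD, cut at about 14% in these data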
CXCR6 block = CXCR6 receptor inhibitors, primary screen, cell-based, beta-arrestin, luminescence, CHO-K1 PathHunter, 1536-well | inhibition, % at 20 µM | actives 0.36% (n = 360,000) | AID 602244, 2012; in the data active = inhibition above about 34%, passing the limit was not always enough;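 also: antagonist mode with CXCL16 agonist at 10 nM final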
Target sequence (O00574 whole entry, looked up): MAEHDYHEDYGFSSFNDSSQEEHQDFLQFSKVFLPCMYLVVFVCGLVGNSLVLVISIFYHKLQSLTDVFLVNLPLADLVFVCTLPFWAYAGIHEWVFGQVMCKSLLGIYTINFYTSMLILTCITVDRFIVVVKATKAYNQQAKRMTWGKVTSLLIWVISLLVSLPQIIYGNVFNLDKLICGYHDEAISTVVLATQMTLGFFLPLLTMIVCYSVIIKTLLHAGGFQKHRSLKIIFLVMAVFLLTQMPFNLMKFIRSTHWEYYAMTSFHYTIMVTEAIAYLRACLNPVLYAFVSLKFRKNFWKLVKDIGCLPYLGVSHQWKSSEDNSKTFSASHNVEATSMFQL
EBI2 antag = EBI2 receptor antagonists, beta-arrestin recruitment, primary screen, cell-based, luminescence, 7a,25-OHC stimulation, uHTS. actives 0.81% (n = 360,000). 7a,25-OHC stimulated. inhibition, % at 5 µM. G-protein coupled receptor 183 (Homo sapiens), P32249. AID 651636, 2012; in the data active = inhibition above about 38%;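 also: enzyme fragment complementation signal reports receptor beta-arrestin coupling in cells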
APJ antagonist = antagonists of human apelin receptor APJ, primary screen, CHO-K1 cells, beta-arrestin complementation, luminescence; actives 0.32% (n = 330,000); AID 2521, 2010; inhibition, % at 20 µM; P35414;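 active = inhibition above about 40% at 20 µM, limit read from the data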;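 also: cells challenged with 10 nM apelin-13 agonist together with compound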
CCR6 antag = CCR6 receptor antagonists, primary screen, cell-based, CHO-K1, luminescence, beta-arrestin, uHTS; AID 493098, 2011; actives 0.49% (n = 340,000); inhibition, % at 20 µM; C-C chemokine receptor type 6 (Homo sapiens), P51684; CHO-K1 CCR6 PathHunter beta-arrestin, CCL20-stimulated;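 active = compounds whose inhibition of the agonist-driven luminescence signal at 20 µM reaches about 50%, limit read from the data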;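 also: cells stimulated with CCL20 at 14 nM final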
APJ agonist = agonists of human apelin receptor APJ, primary screen, CHO-K1 cells, PathHunter beta-arrestin, luminescence; 0% DMSO wells, 100% apelin; activation, % at 20 µM; actives 0.11% (n = 330,000);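 active = activation more than six SD over the plate average, tested at 20 µM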
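system = engineered CHO-K1 APJ arrestin reporter cells | input = 1000 cells per well | timing = overnight seeding, 90 min compound at 25 °C, 1 h detection | measured by = enzyme-fragment complementation luminescence | read-out = beta-arrestin recruitment to APJ as agonist activity, luminescent signal | control set = negative DMSO alone, positive Apelin-13 at 10 nM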
EBI2 antag conf = EBI2 antagonist hit retest, beta-arrestin, confirmation, cell-based, single concentration, luminescence, 7a,25-OHC stimulation. shares compounds with EBI2 antag. 7a,25-OHC antagonism. inhibition, % at 5 µM. actives 29% (n = 2,400). AID 651997, 2013;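 active = inhibition of at least 50%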
EBI2 ag = EBI2 agonist activity of antagonist hits, confirmation, counter-screen for EBI2 antagonist project, cell-based, single concentration, agonist mode, luminescence. activation, % at 5 µM. shares compounds with EBI2 antag. AID 652000, 2013. EBI2-expressing cells, 60 min; 0% vehicle, 100% 7α,25-dihydroxycholesterol control. 2,400 tested, under 10 active;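 active = activation of at least 50%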
bGal cs = E. coli beta-galactosidase enzyme inhibition, confirmation, counter-screen for EBI2 antagonist project, biochemical, luminescence, single concentration | shares compounds with EBI2 antag | purified beta-galactosidase, luminescent Galacton Star, 15 min | inhibition, % at 5 µM | actives 1% (n = 2,400);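 active = replicate-average signal at least 3 plate SD below neutral wells, shown as high inhibition, flagging enzyme-inhibiting false positives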;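 also: higher means stronger loss of beta-gal luminescence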
Of the large screens only hits and unclear results are named; the others gave an inactive call (follow-up assays come after a bar, where shown).

Cc1ccc(C2=NS(=O)(=O)N(C)C(C(=O)NC(C)c3ccccc3)=C2)cc1 (configuration not stated)	EBI2 antag 40 | EBI2 antag conf inactive | EBI2 ag inactive | bGal cs inactive
Cc1ccc(C)n1-c1nc(=S)[nH][nH]1	none
Cc1ccc(S(=O)(=O)N2CCN(c3ccccn3)CC2)cc1	none
Clc1ccccc1-c1nnc2sc(-c3ccco3)nn12	none
O=C(CN1CCN(S(=O)(=O)c2cccc(Br)c2)CC1)NCCc1cccs1	EBI2 antag 39 | EBI2 antag conf inactive | EBI2 ag inactive | bGal cs inactive
O=C(NCCc1c[nH]c2ccccc12)c1ccc(Cl)cc1	EBI2 antag 60 | EBI2 antag conf inactive | EBI2 ag inactive | bGal cs inactive
O=C(/C=C/c1ccccc1)N1CCCN(C(=O)/C=C/c2ccccc2)CC1	EBI2 antag 79.4 | EBI2 antag conf 52.9 | EBI2 ag inactive | bGal cs inactive
COc1ccc(CNC(=O)C2CCCN(S(=O)(=O)c3ccc(Br)s3)C2)cc1 (configuration not stated)	none
COc1ccc(CC2(CO)CCN(C/C=C/c3ccccc3OC)CC2)cc1	none
CCCC1OC23CCCCC2C(C#N)(C(=N)O3)C1(C#N)C#N (configuration not stated)	none
CN(C)S(=O)(=O)N1CCN(CC(O)COc2ccc3cc(Br)ccc3c2)CC1 (configuration not stated)	EBI2 antag 85 | EBI2 antag conf 67 | EBI2 ag inactive | bGal cs inactive
CC(=O)NNC(=S)NC(=O)C(c1ccccc1)c1ccccc1	none
Cc1ccc(Oc2ccc(Oc3ccc(C)cc3)nn2)cc1	EBI2 antag 92 | EBI2 antag conf 89 | EBI2 ag inactive | bGal cs inactive
CCOC(=O)N1CCN(C(=O)c2cc3cc(C)ccc3[nH]2)CC1	EBI2 antag 88 | EBI2 antag conf 67 | EBI2 ag inactive | bGal cs inactive
COc1ccc(/C=N/Nc2cc(N3CCCC3)nc(N3CCCC3)n2)cc1	EBI2 antag 60 | EBI2 antag conf inactive | EBI2 ag inactive | bGal cs inactive
Cc1ccc(Nc2ccc(C(=O)NCCc3ccccc3)cn2)cc1	EBI2 antag 83 | EBI2 antag conf 58 | EBI2 ag inactive | bGal cs inactive
CCCCn1c(Nc2ccccc2)nc2ccccc21	none
Cc1cc(C)nc(N2N=C(c3ccccc3)CC2=O)n1	none
CC1CC(C)CN(S(=O)(=O)c2cc(C(=O)O)c(Cl)s2)C1 (configuration not stated)	none
CCc1ccc2oc(C(=O)N3CCN(c4ccccc4OC)CC3)cc(=O)c2c1	EBI2 antag 91.0 | EBI2 antag conf 84.0 | EBI2 ag inactive | bGal cs inactive
Oc1cccc(Nc2ccccc2)c1	none
COC(=O)C1CCN(C(=O)/C=C/c2ccc3c(c2)OCO3)CC1	EBI2 antag 57 | EBI2 antag conf inactive | EBI2 ag inactive | bGal cs inactive
CC(C)C(=O)Nc1ccc(-c2nc3ncccc3o2)cc1	none
Cc1ccc(-c2cc(C#N)c(=O)n(Cc3c(Cl)cccc3Cl)c2)cc1	EBI2 antag 47 | EBI2 antag conf inactive | EBI2 ag inactive | bGal cs inactive
COC(=O)c1sc2ccccc2c1NC(=O)c1ccc(S(=O)(=O)N2CC(C)CC(C)C2)cc1 (configuration not stated)	none
CC(C)(C)OC(=O)N/N=C/c1cc(N=Nc2ccccc2)ccc1O	none
O=C(c1ccc2ccccc2c1)N1CCN(S(=O)(=O)/C=C/c2ccccc2)CC1	EBI2 antag 90 | EBI2 antag conf 77 | EBI2 ag inactive | bGal cs inactive
Cc1c(C(=O)Nc2ccccc2)sc2nc(-c3ccccc3)cn12	EBI2 antag 44 | EBI2 antag conf inactive | EBI2 ag inactive | bGal cs inactive
CCOC(=O)c1c(NC(=S)NC(=O)c2cnn(CC)c2)sc2c1CCC(C)C2 (configuration not stated)	EBI2 antag 46 | EBI2 antag conf inactive | EBI2 ag inactive | bGal cs inactive
C(=C\c1ccccc1)/CN1CCN(C(c2cc3ccccc3o2)c2nnnn2C2CCCC2)CC1 (configuration not stated)	EBI2 antag 52 (no result: APJ antagonist, CCR6 antag, APJ agonist) | EBI2 antag conf inactive | EBI2 ag inactive | bGal cs inactive
O=C(c1cc2ccccc2o1)N1CCN(C/C=C/c2ccccc2)CC1	EBI2 antag 86 | EBI2 antag conf 59 | EBI2 ag inactive | bGal cs inactive
O=C(c1cc2ccccc2o1)N1CCN(Cc2nc3ccccc3s2)CC1	EBI2 antag 68 (no result: APJ antagonist, CCR6 antag, APJ agonist) | EBI2 antag conf 55 | EBI2 ag inactive | bGal cs inactive
Cc1ccc(/C=C/C(=O)OCC(=O)NCCN2C(=O)CSC2=O)cc1	EBI2 antag 56 | EBI2 antag conf 58 | EBI2 ag inactive | bGal cs inactive
O=C(COc1ccccc1)NCC(=O)N/N=C/c1ccc(Br)cc1	EBI2 antag 38 | EBI2 antag conf inactive | EBI2 ag inactive | bGal cs inactive
CCN(CC)CCCn1c2c(c(SCC(=O)Nc3ccc(F)c(F)c3)nc1=O)CCC2	none
CSc1ccc(C2=CC(=O)C[C@H](c3ccc(F)cc3)C2)cc1	EBI2 antag 66 | EBI2 antag conf 50 | EBI2 ag inactive | bGal cs inactive
COc1ccc(C2c3ccc(O)cc3Oc3ncn4nc(-c5cccnc5)nc4c32)cc1OC (configuration not stated)	EBI2 antag 81 | EBI2 antag conf 55 | EBI2 ag inactive | bGal cs inactive
